ChEMBL document CHEMBL1143122, “Novel analogs of D-e-MAPP and B13. Part 1: synthesis and evaluation as potential anticancer agents” (Bioorg Med Chem, 2008)

Experiments:
MOLT-4 = experiment: Antiproliferative activity against human MOLT4 cells after 48 hrs; assay type: functional; details: MOLT-4, 48 h
Summary of the method: (§1)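 NCI 60-cell screen. Cells were grown in RPMI 1640 with 5% FBS and 2 mM L-glutamine, then plated at 5,000–40,000 cells/well according to doubling time and preincubated for 24 h at 37 °C in 5% CO2. Compounds were dissolved in DMSO at 400× the top final concentration and tested at five 10-fold dilutions from 10−4 to 10−8 M for 48 h. Growth was read spectrophotometrically; GI50 is 50% net protein reduction.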

A549 = experiment: Antiproliferative activity against human A549 cells after 48 hrs; assay type: functional; details: A549, 48 h; summary of the method: as §1
HT-29 = experiment: Antiproliferative activity against human HT29 cells after 48 hrs; assay type: functional; details: HT-29, 48 h; summary of the method: as §1
SK-OV-3 = experiment: Antiproliferative activity against human SKOV3 cells after 48 hrs; assay type: functional; details: SK-OV-3, 48 h; summary of the method: as §1
HOP-62 = experiment: Antiproliferative activity against human HOP62 cells after 48 hrs; assay type: functional; details: HOP-62, 48 h; summary of the method: as §1
SW-620 = experiment: Antiproliferative activity against human SW620 cells after 48 hrs; assay type: functional; details: SW-620, 48 h
Summary of the method: (§2)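 NCI 60-cell-line screen. Lines grown in RPMI 1640 with 5% fetal bovine serum and 2 mM L-glutamine, plated at 5,000–40,000 cells/well according to doubling time, left 24 h at 37 °C in 5% CO2. Drug stocks in DMSO at 400-fold the top final concentration. Five 10-fold dilutions, 10−4 to 10−8 M, incubated 48 h. Growth read spectrophotometrically as net protein; GI50 taken as 50% reduction.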

RPMI-8226 = experiment: Antiproliferative activity against human RPMI8226 cells after 48 hrs; assay type: functional; details: RPMI-8226, 48 h; summary of the method: as §1
BT-549 = experiment: Antiproliferative activity against human BT549 cells after 48 hrs; assay type: functional; details: BT-549, 48 h; summary of the method: as §1
HOP-92 = experiment: Antiproliferative activity against human HOP92 cells after 48 hrs; assay type: functional; details: HOP-92, 48 h; summary of the method: as §1
[1] = Antiproliferative activity against human NCI-ADR-RES cells after 48 hrs; assay type: functional; summary of the method: as §1
M14 = experiment: Antiproliferative activity against human M14 cells after 48 hrs; assay type: functional; details: M14, 48 h; summary of the method: as §1
UACC-257 = experiment: Antiproliferative activity against human UACC257 cells after 48 hrs; assay type: functional; details: UACC-257, 48 h; summary of the method: as §2
SN12C = experiment: Antiproliferative activity against human SN12C cells after 48 hrs; assay type: functional; summary of the method: as §1
A498 = experiment: Antiproliferative activity against human A498 cells after 48 hrs; assay type: functional; details: A498, 48 h; summary of the method: as §1
SNB-75 = experiment: Antiproliferative activity against human SNB75 cells after 48 hrs; assay type: functional; details: SNB-75, 48 h; summary of the method: as §1
[2] = Antiproliferative activity against human HL60(TB) cells after 48 hrs; assay type: functional, HL-60(TB); details: HL-60, 48 h
Summary of the method: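 NCI 60-line panel screen: cells grown in RPMI 1640 with 5% fetal bovine serum and 2 mM L-glutamine, plated at 5,000–40,000 cells/well by doubling time, and preincubated 24 h at 37 °C in 5% CO2. Drugs were solubilised in DMSO at 400-fold the final maximum and tested at five 10-fold dilutions from 10−4 to 10−8 M for 48 h. Net protein was read spectrophotometrically, and the concentration giving 50% reduction was reported as log10 GI50.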

Hs-578T = experiment: Antiproliferative activity against human HS578T cells after 48 hrs; assay type: functional; summary of the method: as §1
IGROV-1 = experiment: Antiproliferative activity against human IGROV1 cells after 48 hrs; assay type: functional; details: IGROV-1, 48 h; summary of the method: as §1
T47D = experiment: Antiproliferative activity against human T47D cells after 48 hrs; assay type: functional; summary of the method: as §2
SF-539 = experiment: Antiproliferative activity against human SF539 cells after 48 hrs; assay type: functional; details: SF-539, 48 h; summary of the method: as §1
HCC 2998 = experiment: Antiproliferative activity against human HCC2998 cells after 48 hrs; assay type: functional; details: HCC 2998, 48 h; summary of the method: as §1
K562 = experiment: Antiproliferative activity against human K562 cells after 48 hrs; assay type: functional; details: K562, 48 h; summary of the method: as §1
SF-268 = experiment: Antiproliferative activity against human SF268 cells after 48 hrs; assay type: functional; details: SF-268, 48 h; summary of the method: as §1
TK-10 = experiment: Antiproliferative activity against human TK10 cells after 48 hrs; assay type: functional; details: TK-10, 48 h; summary of the method: as §2
NCI-H23 = experiment: Antiproliferative activity against human NCI-H23 cells after 48 hrs; assay type: functional; details: NCI-H23, 48 h; summary of the method: as §1
OVCAR-8 = experiment: Antiproliferative activity against human OVCAR8 cells after 48 hrs; assay type: functional; details: OVCAR-8, 48 h; summary of the method: as §1
[3] = read-out: Log LC50 (the source's name) (converted)

In the case of CCCCCCCCCCCCCCN[C@@H](CO)Cc1ccccc1, the GI50 (MOLT-4) is reported as 2.04 µM, the LC50 (MOLT-4) is reported as 9.33 µM and the TGI (MOLT-4; read-out: Log TGI (converted)) is reported as 4.37 µM. For the same compound, the GI50 (A549) was 2.04 µM, the CC50 (A549; [3]) was 26.3 µM and the TGI (A549; read-out: Log TGI (converted)) was 4.68 µM. It also gave a GI50 (HT-29) of 2.04 µM, an LC50 (HT-29) of 7.76 µM and a TGI (HT-29; read-out: Log TGI (converted)) of 3.98 µM. It also gave a GI50 (SK-OV-3) of 2.19 µM, a CC50 (SK-OV-3; [3]) of 9.33 µM and a TGI (SK-OV-3; read-out: Log TGI (converted)) of 4.57 µM. It also gave a GI50 (HOP-62) of 1.23 µM, a CC50 (HOP-62; [3]) of 5.37 µM and a TGI (HOP-62; read-out: Log TGI (converted)) of 2.57 µM. For the same compound, the GI50 (SW-620) was 2 µM, the LC50 (concentration killing 50% of cells) (SW-620) was 8.13 µM and the TGI (SW-620; read-out: Log TGI (converted)) was 4.07 µM. It also gave a GI50 (RPMI-8226) of 1.55 µM, a CC50 (RPMI-8226; [3]) of 7.41 µM and a TGI (RPMI-8226; read-out: Log TGI (converted)) of 3.39 µM. For the same compound, the LC50 (BT-549) was 4.57 µM, the TGI (BT-549; read-out: Log TGI (converted)) was 1.78 µM and the GI50 (HOP-92) was 1.23 µM. For the same compound, the LC50 (HOP-92) was 6.46 µM, the TGI (HOP-92; read-out: Log TGI (converted)) was 2.82 µM and the GI50 [1] was 1.86 µM. It also gave an LC50 [1] of 6.31 µM, a TGI ([1]; read-out: Log TGI (converted)) of 3.47 µM and a GI50 (M14) of 2.24 µM. For the same compound, the LC50 (M14) was 6.76 µM, the TGI (M14; read-out: Log TGI (converted)) was 3.89 µM and the GI50 (UACC-257) was 2.09 µM. It also gave a CC50 (UACC-257; [3]) of 17.8 µM, a TGI (UACC-257; read-out: Log TGI (converted)) of 4.79 µM and a GI50 (SN12C) of 1.86 µM. It also gave an LC50 (50% net cell kill) (SN12C) of 7.41 µM, a TGI (SN12C; read-out: Log TGI (converted)) of 3.72 µM and a GI50 (A498) of 14.5 µM. It also gave a CC50 (A498; [3]) of 52.5 µM, a TGI (A498; read-out: Log TGI (converted)) of 27.5 µM and a GI50 (SNB-75) of 2.19 µM. For the same compound, the CC50 (SNB-75; [3]) was 14.1 µM, the TGI (SNB-75; read-out: Log TGI (converted)) was 4.79 µM and the GI50 [2] was 1.78 µM. The LC50 [2] was 9.33 µM, the TGI ([2]; read-out: Log TGI (converted)) was 4.07 µM and the GI50 (Hs-578T) was 2.4 µM. For the same compound, the LC50 (Hs-578T) was 11 µM, the TGI (Hs-578T; read-out: Log TGI (converted)) was 5.01 µM and the GI50 (IGROV-1) was 1.91 µM. For the same compound, the TGI (IGROV-1; read-out: Log TGI (converted)) was 3.72 µM, the GI50 (T47D) was 1.66 µM and the CC50 (T47D; [3]) was 6.92 µM. It also gave a TGI (T47D; read-out: Log TGI (converted)) of 3.31 µM, a GI50 (SF-539) of 1.7 µM and an LC50 (SF-539) of 6.76 µM. It also gave a TGI (SF-539; read-out: Log TGI (converted)) of 3.39 µM, a GI50 (HCC 2998) of 2.24 µM and a CC50 (HCC 2998; [3]) of 6.17 µM. The TGI (HCC 2998; read-out: Log TGI (converted)) was 3.72 µM, the GI50 (K562) was 1.82 µM and the LC50 (K562) was 9.33 µM. It also gave a TGI (K562; read-out: Log TGI (converted)) of 4.07 µM, a GI50 (SF-268) of 1.78 µM and an LC50 (SF-268) of 7.08 µM. It also gave a TGI (SF-268; read-out: Log TGI (converted)) of 3.55 µM, a GI50 (TK-10) of 2.04 µM and a CC50 (TK-10; [3]) of 6.76 µM. The TGI (TK-10; read-out: Log TGI (converted)) was 3.72 µM, the GI50 (NCI-H23) was 2.09 µM and the CC50 (NCI-H23; [3]) was 9.77 µM. For the same compound, the TGI (NCI-H23; read-out: Log TGI (converted)) was 4.47 µM, the GI50 (OVCAR-8) was 1.91 µM and the TGI (OVCAR-8; read-out: Log TGI (converted)) was 3.8 µM.
